TRPC4 block: inhibitors of mouse TRPC4 channel; Q9QUQ5; HEK293 TRPC4beta/mu-opioid, DAMGO-evoked Fluo4 calcium flux; active compounds read low; B-score at 10 µM; 300,000 tested, 0.39% active; AID 2247;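 active = B-score over 3 SD under the library average, no early fluorescence shift, positive overall ratio signal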
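Signal: kinetic Fluo4 fluorescence imaging of calcium influx. Material: stable TRPC4beta/mu-opioid receptor HEK293 cells. Probe or stimulus: DAMGO in two steps, submaximal then maximal.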
TRPC4 agonist: opens the mouse TRPC4 cation channel | B-score at 10 µM | Q9QUQ5 | AID 2237 | 310,000 tested, 0.49% active | HEK293 TRPC4beta/mu-opioid, Fluo4 calcium fluorescence; active compounds read high;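 active = B-score above 5 SD of library B-scores, and initial fluorescence ratio not above library mean plus 5 SD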;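 note: positive B-score marks a calcium rise read as TRPC4 activation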
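Test system: HEK293 cells stably co-expressing mouse TRPC4beta and mu-opioid receptor | Schedule: Fluo4 dye loading 45 min at room temperature, 110 s recording | Measured by: Kinetic Fluo4 calcium fluorescence, 5 s baseline at 1 Hz | Evaluation: B score of integrated ratio | Controls: Buffer (low) and maximal DAMGO (high)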
TRPC6 act: activates the mouse TRPC6 cation channel; 310,000 tested, 0.13% active; AID 2550; HEK293-TRPC6 membrane potential dye fluorescence; active compounds read high; B-score at 10 µM;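 active = B-score of the integrated fluorescence ratio above library mean plus 3 SD, and starting fluorescence ratio within library mean plus 5 SD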;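 note: higher score means more depolarization so channel activation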
Target sequence (Q61143 whole entry, looked up): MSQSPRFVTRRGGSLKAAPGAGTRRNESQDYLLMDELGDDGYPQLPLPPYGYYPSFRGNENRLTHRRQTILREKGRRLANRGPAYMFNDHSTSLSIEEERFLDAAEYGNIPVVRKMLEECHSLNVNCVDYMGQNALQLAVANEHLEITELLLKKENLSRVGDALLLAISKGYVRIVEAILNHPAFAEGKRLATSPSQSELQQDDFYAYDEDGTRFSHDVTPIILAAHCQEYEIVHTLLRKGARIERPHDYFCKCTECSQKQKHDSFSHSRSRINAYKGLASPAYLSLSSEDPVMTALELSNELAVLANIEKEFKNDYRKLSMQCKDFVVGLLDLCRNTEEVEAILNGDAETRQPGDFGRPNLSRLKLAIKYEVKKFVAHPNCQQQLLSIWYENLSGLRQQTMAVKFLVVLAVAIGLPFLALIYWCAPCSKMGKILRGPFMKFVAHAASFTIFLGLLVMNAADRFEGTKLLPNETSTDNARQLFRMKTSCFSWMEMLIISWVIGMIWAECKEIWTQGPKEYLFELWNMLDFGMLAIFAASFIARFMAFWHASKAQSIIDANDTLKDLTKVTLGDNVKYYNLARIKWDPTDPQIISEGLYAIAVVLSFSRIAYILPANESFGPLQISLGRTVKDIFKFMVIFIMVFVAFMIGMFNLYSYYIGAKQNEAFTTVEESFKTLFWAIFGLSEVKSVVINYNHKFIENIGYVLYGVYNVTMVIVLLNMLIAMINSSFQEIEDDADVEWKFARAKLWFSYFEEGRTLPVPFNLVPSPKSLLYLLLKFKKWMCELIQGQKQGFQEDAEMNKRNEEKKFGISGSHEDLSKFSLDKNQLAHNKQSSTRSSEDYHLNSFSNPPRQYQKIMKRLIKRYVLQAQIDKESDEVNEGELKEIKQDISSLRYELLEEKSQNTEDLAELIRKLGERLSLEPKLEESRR
TRPC4 potent: allosteric potentiators of mouse TRPC4 channel | Q9QUQ5 | HEK293 TRPC4beta/mu-opioid, DAMGO EC20, Fluo-4 Ca2+ flux; active compounds read high | B-score at 10 µM | 310,000 tested, 0.42% active | AID 2227;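 active = B-score of calcium response area above 5 SD of library B-scores, with initial fluorescence ratio within 5 SD of library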;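 note: B-score of integrated fluorescence ratio over time as area under calcium response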
TRPC6 inhibitor: inhibitors of mouse TRPC6 channel; B-score at 10 µM; HEK293-TRPC6, membrane potential dye, ACh-evoked depolarization; active compounds read low; 310,000 tested, 1.1% active; AID 2553;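 active = B-score under library mean minus 3 SD, initial fluorescence not abnormally high, positive integrated signal ratio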;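 note: B-score derived from integrated fluorescence ratio over the kinetic read; more negative B-score means stronger inhibition of depolarization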
TRPC4 spec 2: second check of whether TRPC6 inhibitors also affect mouse TRPC4. shares compounds with TRPC6 inhibitor. HEK293 TRPC4/MOR, membrane potential dye fluorescence; channel activated by saturating DAMGO dose. inhibition, % at 10 µM. 920 tested, 42% active. AID 2776;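 active = compounds whose fluorescence signal differed from control wells by over 3 SD, either direction, in both duplicate plates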
TRPC4 spec: tests whether TRPC6 inhibitors also affect mouse TRPC4; shares compounds with TRPC6 inhibitor; HEK293 TRPC4/mu-opioid, membrane potential fluorescence; 920 tested, 61% active; activity change, negative = inhibition, % at 10 µM;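 active = rise or fall in signal beyond 3 SD of buffer-only wells in both replicate plates, either sign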;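 note: integrated kinetic ratio of fluorescence range over baseline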
HEK293 MPD ctr 2-1: parental HEK293 nonspecific activity of TRPC6 inhibitors, second screen; shares compounds with TRPC6 inhibitor; parental HEK293 membrane potential dye fluorescence; maximal acetylcholine challenge after compound addition; signal change vs control, % at 10 µM; 920 tested, 31% active; AID 2779;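 active = membrane potential signal moving either way by over 3 SD of the maximum-effect control, in both duplicate plates, meaning non-specific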
HEK293 MPD ctr-1: counter-screen for TRPC6 inhibitors: effect in parental HEK293 cells; shares compounds with TRPC6 inhibitor; parental HEK293 membrane potential dye fluorescence; membrane potential signal change, % at 10 µM; 920 tested, 60% active; AID 2780;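 active = membrane potential signal shifting up or down by more than 3 SD of buffer-only wells, on both duplicate plates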
HEK293 MPD ctr-2: parental HEK293 nonspecific activity of TRPC6 modulators. shares compounds with TRPC6 inhibitor. membrane potential dye fluorescence. membrane potential signal change, % at 10 µM. 2,400 tested, 51% active;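 active = membrane potential signal moves up or down beyond 5 SD from buffer-only wells, on both duplicate plates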
HEK293 MPD ctr 2-2: second counter-screen for TRPC6 modulators: effect in parental HEK293 cells. shares compounds with TRPC6 inhibitor. membrane potential dye fluorescence; after compound, maximal acetylcholine stimulation. inhibition, % at 10 µM. 2,400 tested, 14% active. AID 488926;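 active = membrane potential signal drops by more than 5 SD from the mean control signal, in both duplicate plates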;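 note: plate controls were acetylcholine ECmax control wells for no effect and buffer only wells for full effect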
TRPC4/MOR mod: selectivity of TRPC6 modulators against mouse TRPC4. shares compounds with TRPC6 inhibitor. HEK293 TRPC4/mu-opioid, membrane potential fluorescence. percent change from control (negative = decrease, positive = increase), % at 10 µM. 2,400 tested, 69% active;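 active = membrane potential signal moved up or down beyond 5 SD of buffer control wells, in both duplicate plates, actives on both sides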;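 note: plate controls were assay buffer wells for no effect and DAMGO maximal-effect wells for full effect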
TRPC4 ctr inh 2: mouse TRPC4 off-target activity of TRPC6 modulators, second screen | AID 488928 | shares compounds with TRPC6 inhibitor | 2,400 tested, 55% active | HEK293 TRPC4/mu-opioid, membrane potential dye fluorescence; stimulated with maximal-effect DAMGO | inhibition, % at 10 µM;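 active = drop in membrane potential signal beyond 5 SD of the control wells in both duplicate plates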;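 note: TRPC4 counter screen for TRPC6 hits run under conditions tuned for TRPC6 not TRPC4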
TRPC6 block conf: mouse TRPC6 inhibitor confirmation; shares compounds with TRPC6 inhibitor; HEK293-TRPC6, membrane potential dye, ACh-evoked depolarization; inhibition, % at 10 µM; 3,300 tested, 43% active;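 active = fluorescence ratio falls more than 5 SD below the full-stimulation control mean, in both duplicate runs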;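 note: integrated fluorescence ratio of peak minus minimum over baseline after agonist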
TRPC6 act conf: confirmation of mouse TRPC6 activators; shares compounds with TRPC6 inhibitor; HEK293-TRPC6 membrane potential dye fluorescence, FDSS; activation, % at 10 µM; 2,800 tested, 11% active;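 active = ratio signal rise beyond 5 SD above unstimulated control wells' mean, seen in both duplicate runs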;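 note: plate controls were buffer EC0 wells for no effect and acetylcholine ECmax response for full effect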
Numbers without * were called inactive. The list is not random: actives were taken first. Their share in the collection is about 2.3%.

What do the screens show for `NC(=O)c1nsc(C(=O)N(Cc2ccco2)C(C(=O)NCC2CCCO2)c2ccc(O)cc2)c1N` (stereo unspecified)?
TRPC4 block: inactive; TRPC4 agonist: inactive; TRPC6 act: inactive; TRPC4 potent: inactive; TRPC6 inhibitor: inactive

What do the screens show for `O=C(NCc1ccc2c(c1)OCO2)c1ccc(NC(=O)C2CCCO2)cc1` (stereo unspecified)?
TRPC4 block: inactive; TRPC4 agonist: inactive; TRPC6 act: inactive; TRPC4 potent: inactive; TRPC6 inhibitor: inactive

Results for Cc1cc(C)c2nc(N3CCC(C(=O)NCCCN4CCCCC4)CC3)sc2c1 ?
TRPC4 block: inactive; TRPC4 agonist: inactive; TRPC6 act: inactive; TRPC4 potent: inactive; TRPC6 inhibitor: -8.8*; TRPC4 spec 2: 74%*; TRPC4 spec: 2.6%*; HEK293 MPD ctr 2-1: inactive; HEK293 MPD ctr-1: 2.9%*; TRPC6 block conf: 52%*; TRPC6 act conf: inactive

Results for Cc1ccc(S(=O)(=O)n2cnc(C)c2)cc1 ?
TRPC4 block: inactive; TRPC4 agonist: inactive; TRPC6 act: inactive; TRPC4 potent: inactive; TRPC6 inhibitor: -8.2*; TRPC4 spec 2: inactive; TRPC4 spec: inactive; HEK293 MPD ctr 2-1: inactive; HEK293 MPD ctr-1: inactive; TRPC6 block conf: inactive; TRPC6 act conf: inactive

What do the screens show for `O=C(O)/C=C\C(=O)Nc1ccc(N2CCN(c3ccc(Cl)cc3)CC2)cc1`?
TRPC4 block: inactive; TRPC4 agonist: inactive; TRPC6 act: inactive; TRPC4 potent: inactive; TRPC6 inhibitor: inactive

How did Cc1cccc([C@@H]2[C@@H]3C(=O)N(Cc4ccccc4)C(=O)[C@@H]3[C@]3(CC(C)C)C(=O)N(c4cccc(F)c4)C(=O)N23)c1 do in these assays?
TRPC4 block: inactive; TRPC4 agonist: inactive; TRPC6 act: inactive; TRPC4 potent: inactive; TRPC6 inhibitor: inactive

What do the screens show for `COc1ccc(S(=O)(=O)Nc2noc3ccccc23)cc1`?
TRPC4 block: inactive; TRPC4 agonist: inactive; TRPC6 act: inactive; TRPC4 potent: inactive; TRPC6 inhibitor: -6.7*; TRPC4 spec 2: inactive; TRPC4 spec: inactive; HEK293 MPD ctr 2-1: inactive; HEK293 MPD ctr-1: inactive; TRPC6 block conf: inactive; TRPC6 act conf: inactive

Results for Cc1oc(-c2cccc(Cl)c2)nc1CN1CCC(C(=O)NCc2ccco2)CC1 ?
TRPC4 block: inactive; TRPC4 agonist: inactive; TRPC6 act: inactive; TRPC4 potent: inactive; TRPC6 inhibitor: inactive

Results for CCCN1CCC(=O)N([C@H](CSc2ccc(OC)cc2)Cc2ccccc2)CC1 ?
TRPC4 block: inactive; TRPC4 agonist: inactive; TRPC6 act: inactive; TRPC4 potent: inactive; TRPC6 inhibitor: inactive

What do the screens show for `Nc1ccc(C(=O)OCc2nc3ccccc3s2)cc1`?
TRPC4 block: inactive; TRPC4 agonist: inactive; TRPC6 act: inactive; TRPC4 potent: inactive; TRPC6 inhibitor: -7.8*; TRPC4 spec 2: inactive; TRPC4 spec: inactive; HEK293 MPD ctr 2-1: inactive; HEK293 MPD ctr-1: inactive; TRPC6 block conf: inactive; TRPC6 act conf: inactive

Results for CN(c1ccccc1)S(=O)(=O)c1cccc(C(=O)N2CCN(c3ccccn3)CC2)c1 ?
TRPC4 block: inactive; TRPC4 agonist: inactive; TRPC6 act: 12*; TRPC4 potent: inactive; TRPC6 inhibitor: -7.2*; HEK293 MPD ctr-2: 144%*; HEK293 MPD ctr 2-2: inactive; TRPC4/MOR mod: 38%*; TRPC4 ctr inh 2: inactive; TRPC6 block conf: 64%*; TRPC6 act conf: 94%*

What do the screens show for `Cn1c(=O)c(Nc2ccc(O)cc2)c2c3c(cccc31)C(=O)c1ccccc1-2`?
TRPC4 block: inactive; TRPC4 agonist: inactive; TRPC6 act: inactive; TRPC4 potent: inactive; TRPC6 inhibitor: -6*; HEK293 MPD ctr-2: inactive; HEK293 MPD ctr 2-2: inactive; TRPC4/MOR mod: -27%*; TRPC4 ctr inh 2: 59%*; TRPC6 block conf: inactive; TRPC6 act conf: inactive

Results for c1cc2c3c(cccc3c1)C(N1CCCCC1)=N2 ?
TRPC4 block: inactive; TRPC4 agonist: inactive; TRPC6 act: inactive; TRPC4 potent: inactive; TRPC6 inhibitor: -11*; HEK293 MPD ctr-2: -195%*; HEK293 MPD ctr 2-2: 78%*; TRPC4/MOR mod: -52%*; TRPC4 ctr inh 2: 93%*; TRPC6 block conf: 76%*; TRPC6 act conf: inactive

How did O=[N+]([O-])c1ccc(P(=O)(Cc2ccccc2)c2ccccc2O)cc1 (stereo unspecified) do in these assays?
TRPC4 block: inactive; TRPC4 agonist: inactive; TRPC6 act: inactive; TRPC4 potent: inactive; TRPC6 inhibitor: inactive

What do the screens show for `CC(C)(C)C(=O)Nc1cc(S(=O)(=O)N2CCCCC2)ccc1N1CCCCC1`?
TRPC4 block: inactive; TRPC4 agonist: inactive; TRPC6 act: 16*; TRPC4 potent: inactive; TRPC6 inhibitor: -10*; HEK293 MPD ctr-2: 180%*; HEK293 MPD ctr 2-2: inactive; TRPC4/MOR mod: 20%*; TRPC4 ctr inh 2: inactive; TRPC6 block conf: 43%*; TRPC6 act conf: 74%*

Screening data from PubChem BioAssay.
